Test results as given in ChEMBL document CHEMBL1122220, “Synthesis and antiallergic activity of some acidic derivatives of 4H-pyrimido[2,1-b]benzazol-4-ones” (1983).
Calls of active or inactive are those of the source. The rule behind the calls is not given here.

Tests used:
Rattus norvegicus [1] = test: Minimum effective dose (MED) intraperitoneally in passive cutaneous anaphylaxis (PCA) model for 50% inhibition in Sprague-Dawley rat; type: functional; conditions: ip, read-out: MED
Summary of the method: (§1)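 Rat passive cutaneous anaphylaxis in Sprague-Dawley rats. Compounds given ip as a Klucel suspension at 5, 1.25 and/or 0.31 mg/kg (some at 10, 2.5 and 0.63 mg/kg ip), six animals per dose. MED is the lowest dose giving >50% inhibition with p ≤ 0.05 (Student's t test). Where data sufficed, ID50 with 95% confidence range was derived from experiments of six animals each.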

Rattus norvegicus [2] = species on record: Rattus norvegicus; test: Minimum effective dose (MED) perorally in passive cutaneous anaphylaxis (PCA) model for 50% inhibition in Sprague-Dawley rat; type: functional; conditions: po, read-out: MED
Summary of the method: (§2)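 Sprague-Dawley rat passive cutaneous anaphylaxis with oral dosing of a Klucel suspension at 10, 5 and/or 2.5 mg/kg, six animals per dose. MED po is the lowest dose producing >50% inhibition at p ≤ 0.05 (Student's t test).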

Rattus norvegicus [3] = test: Concentration of compound intraperitoneally in passive cutaneous anaphylaxis (PCA) model for 50% inhibition in Sprague-Dawley rat; type: functional; conditions: ip, read-out: ID50 (the source's name); summary of the method: as §1
Rattus norvegicus [4] = species on record: Rattus norvegicus; test: Concentration of compound perorally in passive cutaneous anaphylaxis (PCA) model for 50% inhibition in Sprague-Dawley rat; IN-Ineffective; type: functional, organism-based; summary of the method: as §2

| SMILES | minimal effective dose (Rattus norvegicus [1]) | minimal effective dose (Rattus norvegicus [2]) | ED50 (Rattus norvegicus [3]) | ID50 (Rattus norvegicus [4]) |
| --- | --- | --- | --- | --- |
| O=C(Nc1nn[nH]n1)c1cc(=O)n2c(n1)oc1ccccc12 | 1.25 mg/kg | > 10 mg/kg | – | – |
| O=C(Nc1nn[nH]n1)c1cc(=O)n2c(n1)sc1ccccc12 | 1.25 mg/kg | > 10 mg/kg | – | – |
| O=C(Nc1nn[nH]n1)c1cnc2oc3ccccc3n2c1=O | 1.25 mg/kg | 10 mg/kg | – | – |
| O=C(O)c1cc(=O)n2c(n1)oc1ccccc12 | 5 mg/kg | > 10 mg/kg | – | – |
| Cn1c2ccccc2n2c(=O)c(C(=O)Nc3nn[nH]n3)cnc12 | 0.31 mg/kg | > 10 mg/kg | – | – |
| O=C(O)c1cnc2sc3ccccc3n2c1=O | > 5 mg/kg | > 10 mg/kg | – | – |
| Cn1c2ccccc2n2c(=O)cc(C(=O)Nc3nn[nH]n3)nc12 | 1.25 mg/kg | 10 mg/kg | – | – |
| O=c1c(-c2nnn[nH]2)cnc2oc3ccccc3n12 | 1.25 mg/kg | 5 mg/kg | – | – |
| O=c1cc(-c2nn[nH]n2)nc2oc3ccccc3n12 | 1.25 mg/kg | > 10 mg/kg | – | – |
| O=C(O)c1cc(=O)n2c(n1)sc1ccccc12 | > 5 mg/kg | > 10 mg/kg | – | – |
| O=C(O)c1cnc2oc3ccccc3n2c1=O | > 5 mg/kg | > 10 mg/kg | – | – |
| O=c1cc(-c2nn[nH]n2)nc2sc3ccccc3n12 | 5 mg/kg | > 10 mg/kg | – | – |
| Cn1c2ccccc2n2c(=O)cc(C(=O)O)nc12 | > 5 mg/kg | > 10 mg/kg | – | – |
| Cn1c2ccccc2n2c(=O)c(-c3nnn[nH]3)cnc12 | 0.31 mg/kg | 2.5 mg/kg | – | – |
| O=c1c(-c2nnn[nH]2)cnc2sc3ccccc3n12 | 1.25 mg/kg | > 10 mg/kg | – | – |
| Cn1c2ccccc2n2c(=O)cc(-c3nn[nH]n3)nc12 | 5 mg/kg | – | – | – |
| Cn1c2ccccc2n2c(=O)c(C(=O)O)cnc12 | 0.63 mg/kg | > 10 mg/kg | – | – |
| O=C([O-])c1cc(=O)c2c(OCC(O)COc3cccc4oc(C(=O)[O-])cc(=O)c34)cccc2o1.[Na+].[Na+] [CROMOLYN SODIUM] | – | – | 2.6 mg/kg | inactive |
| O=C(Nc1nn[nH]n1)c1cnc2sc3ccccc3n2c1=O | 1.25 mg/kg | > 10 mg/kg | – | – |
